In ChEMBL document CHEMBL2040709, “Synthesis, antidepressant and antimicrobial activities of some novel stearic acid analogues” (2012):

What was measured:
Assay type in all cases: functional
[1] = tested on: Staphylococcus aureus; assay: Antibacterial activity against Staphylococcus aureus at 500 ug/ml after 24 hrs by agar disc diffusion method; conditions: read-out: DIZ
Summary of the method: (§1)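 Agar disc diffusion on nutrient agar plates surface-spread with standard inoculum ([…], 0.5 McFarland). Whatman No.1 paper discs (6 mm, dry-heat sterilised 140 °C, 1 h) were soaked in test compound at two concentrations (500 and 1000, as tabulated). DMSO-only discs and solvent/growth controls were included. Plates were inverted and incubated 24 h at 37 °C. Zones of inhibition were measured, and percentage potency was calculated per Indian Pharmacopoeia.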

[2] = tested on: Escherichia coli; assay: Antibacterial activity against Escherichia coli at 1000 ug/ml after 24 hrs by agar disc diffusion method; conditions: read-out: DIZ; summary of the method: as §1
[3] = tested on: Candida albicans; assay: […] at 500 to 1000 ug/ml after 24 hrs by agar disc diffusion method; summary of the method: as §1
[4] = tested on: Candida albicans; assay: […] at 500 ug/ml after 24 hrs by agar disc diffusion method; conditions: read-out: DIZ; summary of the method: as §1
[5] = tested on: Pseudomonas aeruginosa; assay: Antibacterial activity against Pseudomonas aeruginosa at 1000 ug/ml after 24 hrs by agar disc diffusion method; conditions: read-out: DIZ; summary of the method: as §1
[6] = tested on: Pseudomonas aeruginosa; assay: Antibacterial activity against Pseudomonas aeruginosa at 500 to 1000 ug/ml after 24 hrs by agar disc diffusion method; summary of the method: as §1
[7] = tested on: Staphylococcus aureus; assay: Antibacterial activity against Staphylococcus aureus at 500 to 1000 ug/ml after 24 hrs by agar disc diffusion method; summary of the method: as §1
[8] = tested on: Staphylococcus aureus; assay: Antibacterial activity against Staphylococcus aureus at 1000 ug/ml after 24 hrs by agar disc diffusion method; conditions: read-out: DIZ; summary of the method: as §1
[9] = tested on: Bacillus subtilis; assay: Antibacterial activity against Bacillus subtilis at 1000 ug/ml after 24 hrs by agar disc diffusion method; conditions: read-out: DIZ; summary of the method: as §1
[10] = tested on: Candida albicans; assay: […] at 1000 ug/ml after 24 hrs by agar disc diffusion method; conditions: read-out: DIZ; summary of the method: as §1
[11] = tested on: Bacillus subtilis; assay: Antibacterial activity against Bacillus subtilis at 500 ug/ml after 24 hrs by agar disc diffusion method; conditions: read-out: DIZ; summary of the method: as §1
[12] = tested on: Pseudomonas aeruginosa; assay: Antibacterial activity against Pseudomonas aeruginosa at 500 ug/ml after 24 hrs by agar disc diffusion method; conditions: read-out: DIZ; summary of the method: as §1
[13] = tested on: Bacillus subtilis; assay: Antibacterial activity against Bacillus subtilis at 500 to 1000 ug/ml after 24 hrs by agar disc diffusion method; summary of the method: as §1
[14] = tested on: Escherichia coli; assay: Antibacterial activity against Escherichia coli at 500 ug/ml after 24 hrs by agar disc diffusion method; conditions: read-out: DIZ; summary of the method: as §1
[15] = tested on: Escherichia coli; assay: Antibacterial activity against Escherichia coli at 500 to 1000 ug/ml after 24 hrs by agar disc diffusion method; summary of the method: as §1
[16] = tested on: Mus musculus; assay: Antidepressant activity in Swiss albino mouse assessed as decrease in immobility time at 30 mg/kg, ip administered 30 mins before test measured for 4 mins of total 6 mins test by forced swim test; conditions: route intraperitoneal
Summary of the method: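 Forced swim test in inbred male Swiss albino mice (20–30 g), groups of 6, acclimatised one week. The 30 mg/kg dose was suspended in 0.5% CMC and given i.p. 30 min before the test; controls received vehicle. Mice swam singly in a glass tank with 15 cm water at 25 ± 3 °C. Immobility was timed over the last 4 min of a 6 min session. Dunnett's test was applied.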

[17] = tested on: Mus musculus; assay: Antidepressant activity in Swiss albino mouse assessed as increase in dopamine level in brain at 30 mg/kg, ip by HPLC analysis; conditions: route intraperitoneal

SMILES	zone of inhibition at 500 µg/mL [1] [mm]	zone of inhibition at 1000 µg/mL [2] [mm]	Activity [3] [%]	zone of inhibition at 500 µg/mL [4] [mm]	zone of inhibition at 1000 µg/mL [5] [mm]	Activity [6] [%]	Activity [7] [%]	zone of inhibition at 1000 µg/mL [8] [mm]	zone of inhibition at 1000 µg/mL [9] [mm]	zone of inhibition at 1000 µg/mL [10] [mm]	zone of inhibition at 500 µg/mL [11] [mm]	zone of inhibition at 500 µg/mL [12] [mm]	Activity [13] [%]	zone of inhibition at 500 µg/mL [14] [mm]	Activity [15] [%]	Time [16] [s]	Activity [17] [ng/mg]
CCCCCCCCCCCCCCCCCc1nnc(-c2ccccc2)o1	14	18	56.71	15	17	60.95	94.6	21	16	20	13	16	75.78	14	93.3	70	0.25
CCCCCCCCCCCCCCCCCc1nnc(-c2ccccc2)n1N	13	17	65.97	15	16	59.45	75.78	18	15	22	12	13	93.3	16	93.3	68.83	0.367
CCCCCCCCCCCCCCCCCc1nn2c(-c3ccccc3)nnc2s1	16	19	92.57	15	19	93.88	79.35	17	16	19	13	15	93.88	16	84.08	62.67	1.455
CN(C)CCCN1c2ccccc2CCc2ccc(Cl)cc21 [CLOMIPRAMINE]	–	–	–	–	–	–	–	–	–	–	–	–	–	–	–	52.97	0.42
CN(C)[C@@H]1C(O)=C(C(N)=O)C(=O)[C@@]2(O)C(O)=C3C(=O)c4c(O)cccc4[C@@](C)(O)[C@H]3C[C@@H]12 [TETRACYCLINE]	18	23	–	–	22	–	–	19	20	–	13	16	–	18	–	–	–
